Measurements from different studies.
Compare with care: the assays were run in different laboratories.
Target: Protein kinase C epsilon type (PRKCE, Homo sapiens, UniProt Q02156)
Sequence (Q02156 1-737, as in one of the studies): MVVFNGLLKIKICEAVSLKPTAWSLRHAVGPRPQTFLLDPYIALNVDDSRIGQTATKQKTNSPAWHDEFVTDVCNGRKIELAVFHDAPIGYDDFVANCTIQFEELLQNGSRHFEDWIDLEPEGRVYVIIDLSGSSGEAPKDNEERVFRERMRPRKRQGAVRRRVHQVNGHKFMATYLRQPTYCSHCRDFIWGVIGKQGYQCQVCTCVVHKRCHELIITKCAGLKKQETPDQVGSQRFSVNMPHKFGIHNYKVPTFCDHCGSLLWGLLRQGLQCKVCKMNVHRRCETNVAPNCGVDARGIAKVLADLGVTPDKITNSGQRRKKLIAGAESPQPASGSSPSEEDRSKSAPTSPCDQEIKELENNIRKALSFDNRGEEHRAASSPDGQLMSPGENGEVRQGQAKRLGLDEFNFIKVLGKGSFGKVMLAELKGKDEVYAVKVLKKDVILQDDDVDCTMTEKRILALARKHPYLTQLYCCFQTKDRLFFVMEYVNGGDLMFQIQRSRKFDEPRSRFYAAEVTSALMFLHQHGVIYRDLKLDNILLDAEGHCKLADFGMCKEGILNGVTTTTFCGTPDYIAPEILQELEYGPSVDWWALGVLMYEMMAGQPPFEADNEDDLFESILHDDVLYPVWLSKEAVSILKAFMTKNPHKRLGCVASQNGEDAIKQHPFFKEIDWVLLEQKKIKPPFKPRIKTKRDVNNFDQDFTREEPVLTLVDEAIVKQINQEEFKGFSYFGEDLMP

| Compound | assay | setting | endpoint | result |
| --- | --- | --- | --- | --- |
| COc1ccc2c(c1)O[C@H](c1ccc(OC)c(OC)c1)C[C@@H]2NC(=O)C1(c2ccc3c(c2)OC(F)(F)O3)CC1 | cell-free assay, competition with immobilised ligand | 1 µM | remaining binding | 90% |
| CN(C)C[C@H]1CCn2c(c(C3=C(c4cn(C)c5ccccc45)C(=O)NC3=O)c3ccccc32)C1 | cell-free assay | 0.5 µM | remaining signal | 2.73% |
| CCCS(=O)(=O)Nc1ccc(F)c(C(=O)c2c[nH]c3ncc(-c4ccc(Cl)cc4)cc23)c1F | enzyme activity, inhibitor | 1 µM | inhibition | < 10% |
| CN([C@@H]1CCc2c(CC(=O)O)c3cc(S(C)(=O)=O)ccc3n2C1)S(=O)(=O)c1ccc(F)cc1 | cell-free assay, competition with immobilised ligand | 1 µM | remaining binding | 87% |
| O=C(Nc1cnn(-c2csc(C(=O)NC3COC3)c2)c1)Nc1ccccc1Cl | enzyme activity, inhibitor | 5 µM | remaining activity | 102% |
| CCCOc1ccc(OC)c(F)c1C(=O)c1ccc(C(=O)N[C@@H]2CNC[C@H]2NC(=O)c2ccc3[nH]ncc3c2)cc1 | enzyme activity, inhibitor | 10 µM | remaining activity | 67% |
| CNC(=O)Nc1ccc2c(c1)CC[C@@]21OC(=O)N(CC(=O)N(Cc2ccc(F)cc2)[C@@H](C)C(F)(F)F)C1=O | cell-free assay, competition with immobilised ligand | 1 µM | remaining binding | 22% |
| COc1cc(Cl)c(C(=O)N[C@@H](CN[C@H]2CC[C@@H](N)CC2)Cc2ccc(C#N)cc2)cc1-c1ccc(CN[C@H](C)c2ccc(C)cc2)o1 | enzyme activity, inhibitor | 1 µM | remaining activity | 85% |
| COc1cc2ncnc(Nc3ccc(Oc4ccccc4)cc3C)c2cc1OC | enzyme activity, inhibitor | 1 µM | inhibition | 0% |
| Nc1nc(Nc2ccc(S(N)(=O)=O)cc2)nn1C(=O)c1c(F)cccc1F | cell-free assay | 0.5 µM | remaining signal | 97.2% |
| Nc1c(C(=O)NCc2ccc(C(=O)NCCCC3CCCCC3)cc2)cnn1-c1ccccc1 | cell-free assay, competition with immobilised ligand | 0.1 µM | remaining binding | 100% |
| CN1CC(Oc2cnc(C#N)cc2-c2ccn3nc(NC(=O)C4CC4)cc3c2)C1 | enzyme activity, inhibitor | 1 µM | inhibition | 6% |
| Cc1cc(NC(=O)c2cccc3cc(-c4cccc5[nH]nc(N)c45)ccc23)ccc1F | enzyme activity, inhibitor | 0.1 µM | activity vs control | 84% |
| O=C(Nc1cccnn1)N1CC(C/C=C/c2cncc(Oc3ccc(C(F)(F)F)cn3)n2)C1 | cell-free assay, competition with immobilised ligand | 1 µM | remaining binding | 100% |
| N#CCCc1ccc2c(c1)-c1[nH]c3ccc([N+](=O)[O-])cc3c1CC(=O)N2 | cell-free assay | 0.5 µM | remaining signal | 95.4% |
| Cn1cncc1C1=CN(c2ncnc3[nH]cnc23)CCS1 | enzyme activity, inhibitor, radiometric | 50 nM | inhibition | 25.8% |
| CN(C)c1ncnc(-c2ccc3nc(Nc4cc(CN5CCN(C(=O)CC(F)(F)F)CC5)ccn4)[nH]c3c2)c1Cl | cell-free assay, competition with immobilised ligand | 1 µM | remaining binding | 100% |
| CC(C)(C)c1nc(-c2cccc(NS(=O)(=O)c3c(F)cccc3F)c2F)c(-c2ccnc(N)n2)s1 | enzyme activity, inhibitor, radiometric | 1 µM | remaining activity | 132% |
| Cc1ccc(C(=O)Nc2ccc(CN3CCN(C)CC3)c(C(F)(F)F)c2)cc1C#Cc1cnc2cccnn12 | enzyme activity | 23.5 nM | remaining activity | 77% |
| O=C1NC(=O)c2cc(Nc3ccc(F)cc3)c(Nc3ccc(F)cc3)cc21 | cell-free assay | 0.5 µM | remaining signal | 97.8% |
| CCCCN(CCCC)C(=O)CN1C[C@@H](c2cc(OC)c3c(c2)OCO3)[C@H](C(=O)O)[C@H]1CC(C)(C)CCC | cell-free assay, competition with immobilised ligand | 1 µM | remaining binding | 100% |
| CC(C)(O)[C@H]1CC[C@H](Nc2ccc3ncc(-c4cccc(C(F)(F)F)c4)n3n2)CC1 | enzyme activity, inhibitor | 1 µM | remaining activity | 60.1% |
| CC/C(=N\NC(=O)NCc1cccc(O)c1)c1ccc(O)c(C)c1O | enzyme activity, inhibitor | 0.1 µM | inhibition | 19.6% |
| O=C(CSc1nc2nccnc2c(=O)n1CCc1ccccc1)Nc1nccs1 | enzyme activity, inhibitor | 10 µM | inhibition | -23% |
| CC(C)c1ccc(NC(=O)c2cccs2)c(-c2nc3ccccc3[nH]c2=O)c1 | enzyme activity, inhibitor | 1 µM | activity vs control | 109% |
| CCN(CC)CCNC(=O)c1c(C)[nH]c(/C=C2\C(=O)Nc3ccc(F)cc32)c1C | enzyme activity, inhibitor | 10 µM | inhibition | 21% |
